The record followed here is the RNAGym collection of RNA variant scans (doi:10.1002/anie.201605470).

The labels stand for the following.
B1: Osa-1-4 twister ribozyme (parent)
chain: CCGCCUAACACUGCCAAUGCCGGUCCCAAGCCCGGAUAAAAGUGGAGGGGGCGG

In this data set the parent is B1. The experiment in a line: self-cleavage, relative activity (ratio to wild type); higher = more cleavage; co-transcriptional. In a few lines: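 The 48 positions downstream of the cleavage site in a DNA template for a 54-nucleotide Oryza sativa twister ribozyme carried 97 % wild-type base and 1 % of each other base. After in vitro transcription (2 h, 37 °C) with co-transcriptional self-cleavage, the RNA was reverse-transcribed with a template-switching oligonucleotide, PCR-amplified and deep-sequenced. Relative activity is the fraction cleaved, judged by reads with or without upstream sequence and normalised to wild type.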
As to A10G G42U, the self-cleavage was 0.06.
The result for A10G G42C reads 0.12; that for A10G G42A, 0.22.
The result for A10G C27A reads 0.12; that for A10G C27U, 0.1; that for A10G C27G, 0.07.
The result for A10C G19C reads 0.02; that for A10C G19U, 0.03.
Turning to A10C G19A, the self-cleavage is 0.04.
The result for A10C A16U reads 0.08.
In the case of A10C A16C it was 0.09.
Turning to A10C A16G, the self-cleavage came out at 0.14.
In the case of A10C A36U it was 0.09; in that of A10C A36C, 0.03; in that of A10C A36G, 0.11.
Turning to A10C C33A, the self-cleavage was 0.03.
The result for A10C C33G reads 0.02; that for A10C C33U, 0.04.
In the case of A10C U37C it was 0.09; in that of A10C U37G, 0.11.
The result for A10C U37A reads 0.11.
On to C9U U24A, for which the self-cleavage is 0.06.
In the case of C9U U24C it was 0.06; in that of C9U U24G, 0.01.
In the case of A10G G19C it was 0.09; in that of A10G G19A, 0.28.
For the variant A10G G19U, the self-cleavage amounted to 0.13.
The result for A10C G30U reads 0.01; that for A10C G30C, 0.01.
In the case of A10C G30A it was 0.01; in that of A10G G48C, 0.06; in that of A10G G48A, 0.07.
The result for C9U G34C reads 0.11; that for C9U G34A, 0.41.
As to C9U G34U, the self-cleavage worked out at 0.28.
In the case of A10C G45U it was 0.02; in that of A10C G45A, 0.02.
In the case of A10C G45C it was 0.02.
The result for C9G U18C reads 0.66; that for C9G U18G, 0.73; that for C9G U18A, 0.85.
Consider A10G C21U, for which the self-cleavage came out at 0.89.
In the case of A10G C21A it was 0.33; in that of A10G C21G, 0.08.
Consider A10C G51A, for which the self-cleavage stood at 0.06.
In the case of A10C G51C it was 0.02.
The result for A10C G51U reads 0.04.
The result for C9U U18G reads 0.57; that for C9U U18C, 0.53; that for C9U U18A, 0.6.
A10G A46G: the self-cleavage came out at 0.08.
The result for A10G A46U reads 0.11; that for A10G A46C, 0.06.
In the case of A10C C52G it was 0.11; in that of A10C C52U, 0.11; in that of A10C C52A, 0.06.
As for A10C A28G, the self-cleavage worked out at 0.03.
In the case of A10C A28U it was 0.05; in that of A10C A28C, 0.08.
For A10G A39G, the self-cleavage is 0.82.
In the case of A10G A39U it was 0.69.
The result for A10G A39C reads 0.61.
In the case of A10G A40G, the self-cleavage was determined as 0.34.
In the case of A10G A40U it was 0.27.
In the case of A10G A40C it was 0.08; in that of A10G G22U, 0.16.
In the case of A10G G22C, the self-cleavage is 0.05.
In the case of A10G G22A it was 0.38; in that of A10G A41G, 0.2.
The result for A10G A41U reads 0.76.
The result for A10G A41C reads 0.39; that for A10G C31U, 0.36; that for A10G C31A, 0.05.
Take A10G C31G: the self-cleavage is 0.1.
The result for A10G A7C reads 0.06.
For the variant A10G A7U, the self-cleavage worked out at 0.09.
In the case of A10G A7G it was 0.39; in that of C9U G22A, 0.68.
The result for C9U G22U reads 0.26.
The result for C9U G22C reads 0.03.
Take C9U G44C: the self-cleavage came out at 0.67.
The result for C9U G44A reads 0.76.
In the case of C9U G44U it was 0.69; in that of C9U G51A, 0.28; in that of C9U G51C, 0.04.
The result for C9U G51U reads 0.11; that for A10C C14U, 0.03.
As to A10C C14A, the self-cleavage was 0.02.
In the case of A10C C14G it was 0.04; in that of A10C G44C, 0.16.
The result for A10C G44A reads 0.06.
The result for A10C G44U reads 0.22; that for A10C U24G, 0.02; that for A10C U24C, 0.04.
As to A10C U24A, the self-cleavage amounted to 0.02.
Consider A10G A8C, for which the self-cleavage was determined as 0.13.
The result for A10G A8U reads 0.12; that for A10G A8G, 0.49.
The result for A10C C20U reads 0.08; that for A10C C20G, 0.03.
In the case of A10C C20A it was 0.08; in that of C9U G47U, 0.06; in that of C9U G47C, 0.02.
For the variant C9U G47A, the self-cleavage worked out at 0.06.
The result for C9U G48A reads 0.03; that for C9U G48C, 0.04.
In the case of C9U G48U it was 0.03; in that of A10G G23C, 0.05.
Turning to A10G G23A, the self-cleavage came to 0.1.
In the case of A10G G23U it was 0.05; in that of A10G A16U, 0.61; in that of A10G A16G, 0.89.
The result for A10G A16C reads 0.27; that for A10G C25U, 0.4; that for A10G C25A, 0.07.
The result for A10G C25G reads 0.08; that for C9U G54U, 0.72; that for C9U G54A, 0.69.
Consider C9U G54C, for which the self-cleavage worked out at 0.71.
A10G A28G: the self-cleavage is 0.15.
The result for A10G A28U reads 0.43; that for A10G A28C, 0.63.
Consider C9U G50U, for which the self-cleavage is 0.86.
With C9U G50A, the self-cleavage was 0.28.
In the case of C9U G50C it was 0.73; in that of C9U G49U, 0.05.
In the case of C9U G49A it was 0.06; in that of C9U G49C, 0.04.
On to C9G U24A, for which the self-cleavage was 0.08.
In the case of C9G U24C it was 0.1.
In the case of C9G U24G it was 0.04; in that of C9U U12C, 0.05.
In the case of C9U U12G it was 0.06.
For the variant C9U U12A, the self-cleavage was determined as 0.24.
In the case of A10G G13C it was 0.03; in that of A10G G13A, 0.08.
In the case of A10G G13U it was 0.04; in that of C9G U12C, 0.1.
In the case of C9G U12G it was 0.11; in that of A10G C52G, 0.75.
Regarding A10G C52A, the self-cleavage came out at 0.92.
In the case of A10G C52U it was 0.95; in that of C9U U37A, 0.4; in that of C9U U37C, 0.82.
As to C9U U37G, the self-cleavage turned out to be 0.85.
In the case of A10C G54A it was 0.17.
The result for A10C G54U reads 0.3; that for A10C G54C, 0.14.
The result for A10C A46G reads 0.03; that for A10C A46C, 0.02; that for A10C A46U, 0.02.
For A10C C9U, the self-cleavage came out at 0.06.
For the variant A10C C9A, the self-cleavage was 0.43.
In the case of A10C C9G it was 0.07.
The result for C9U G53C reads 0.05; that for C9U G53U, 0.17.
In the case of C9U G53A it was 0.63.
C9G U43A: the self-cleavage came out at 0.87.
On to C9G U43C, for which the self-cleavage amounted to 0.16.
The result for C9G U43G reads 0.21; that for A10C C31G, 0.03; that for A10C C31A, 0.02.
With A10C C31U, the self-cleavage stood at 0.03.
Turning to C9U G45C, the self-cleavage turned out to be 0.03.
The result for C9U G45A reads 0.06; that for C9U G45U, 0.04; that for C9U G23U, 0.03.
